Measured values of several laboratories.
Each line is one published result; the experiments were not run side by side.
Target: Ephrin type-A receptor 4 (EPHA4, Homo sapiens, UniProt P54764)

SMILES | effect on | method | concentration | remaining binding [%]
NS(=O)(=O)c1cc(NC(=O)Cc2ccccc2)ccc1Oc1cccc(Cl)c1 | cell-free assay | competition with immobilised ligand | 1 µM | 97
CN(C)c1nccc(-c2cnc3ncccn23)n1 | binding |  | 1 µM | 100
COc1ncc2cc3ccccc3nc2c1C#N | cell-free assay | competition with immobilised ligand | 5 µM | 100
CNC(=O)[C@@H]1CC[C@@H](n2c(-c3ccc4cnccc4c3)nc3ccc(C(=O)NCc4cccc(C(N)=O)c4)cc32)C1 | binding | competition with immobilised ligand | 1 µM | 98
C[C@@H]1CCN(c2nccc(-c3cnn4ncccc34)n2)C1 | binding |  | 1 µM | 100
CC(=O)c1c(NS(C)(=O)=O)c2cc(-c3ccc(Cl)cc3)c(-c3ccc(Cl)cc3Cl)nc2n(C)c1=O | cell-free assay | competition with immobilised ligand | 1 µM | 98
CCN1CCN(Cc2ccc(C(=O)Nc3ccc(C)c(Oc4ccc5c(c4)CC(=O)N5)c3)cc2C(F)(F)F)CC1 | binding | competition with immobilised ligand | 1 µM | 100
FC(F)(F)Oc1cccc(-c2cnc3ccc(-c4ccncc4)nn23)c1 | cell-free assay | competition with immobilised ligand | 5 µM | 92
O=C(c1ccc(Nc2ncc(Cl)c(-c3cc4ccccc4s3)n2)cc1)N1CCC(N2CCCC2)CC1 | binding | competition with immobilised ligand | 1 µM | 65
O=C(Nc1ccc(Oc2ccc(F)cc2)cc1)N1CCc2ncccc2[C@H]1c1ccc(F)cc1 | cell-free assay | competition with immobilised ligand | 1 µM | 100
N[C@@H]1CCN(c2nccc(-c3cnn4ncccc34)n2)C1 | binding |  | 1 µM | 97
O=C(c1ccc(Nc2ncc(Cl)c(-c3ccc(Cl)s3)n2)cc1)N1CCC(N2CCCC2)CC1 | binding | competition with immobilised ligand | 1 µM | 84
O=C(Nc1c[nH]nc1C(=O)NC1CCNCC1)c1cc(F)cc(F)c1 | binding | competition with immobilised ligand | 1 µM | 100
CN(c1nccc(-c2cnn3ncccc23)n1)C1CC1 | binding |  | 1 µM | 100
C=CC(=O)N1CCC(C(=O)NCC(=O)N2CCN(c3nc(-c4cnc(N)nc4C(F)F)nc(N4CCOCC4)n3)CC2)CC1 | binding | competition with immobilised ligand | 1 µM | 94
CN(CCCC(F)(F)F)c1nccc(-c2cnn3ncccc23)n1 | binding |  | 1 µM | 100
c1ccc(N2CCN(Cc3nc4ccccc4[nH]3)CC2)nc1 | cell-free assay | competition with immobilised ligand | 1 µM | 100
CN(C)c1ncc(F)c(-c2cnn3ncccc23)n1 | binding |  | 1 µM | 100
O=C1NC(c2ccccn2)Sc2ccccc21 (stereo not shown) | cell-free assay | competition with immobilised ligand | 1 µM | 89
O=C(c1ccc(Nc2nccc(-c3cc4ccccc4s3)n2)cc1)N1CCC(N2CCCC2)CC1 | binding | competition with immobilised ligand | 1 µM | 91
O=c1nc(-c2ccccn2)sc2ccccc12 | cell-free assay | competition with immobilised ligand | 1 µM | 100
COc1ccnn2ncc(-c3ccnc(N(C)C)n3)c12 | binding |  | 1 µM | 95
